Measured values as given in the M2OR odorant receptor database.

How the values were obtained:
Conditions in all cases: stereoisomer not certain
OR10H3 (Homo sapiens) = target: T1, OR10H3 (Homo sapiens) (UniProt O60404)
T1 sequence (whole entry): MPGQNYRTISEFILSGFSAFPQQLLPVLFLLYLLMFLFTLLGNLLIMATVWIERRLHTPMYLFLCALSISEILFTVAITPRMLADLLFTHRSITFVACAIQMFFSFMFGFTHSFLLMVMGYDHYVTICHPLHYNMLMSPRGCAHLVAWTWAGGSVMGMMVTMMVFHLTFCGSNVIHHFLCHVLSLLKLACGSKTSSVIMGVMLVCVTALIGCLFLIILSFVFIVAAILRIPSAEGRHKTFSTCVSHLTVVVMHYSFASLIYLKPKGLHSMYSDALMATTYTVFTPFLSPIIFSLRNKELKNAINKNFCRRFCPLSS
Summary of the method: (§1)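 Each entry records the cell line, G-protein, co-transfected protein and tags used. Methods varied with the source, often transient luciferase assays in mammalian cell lines. A receptor–molecule pair is called responsive (active) if the original authors judged its signal statistically different from baseline and non-responsive (inactive) otherwise.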

OR10H4 (Homo sapiens) = target: T2, OR10H4 (Homo sapiens) (UniProt Q8NGA5)
T2 sequence (whole entry): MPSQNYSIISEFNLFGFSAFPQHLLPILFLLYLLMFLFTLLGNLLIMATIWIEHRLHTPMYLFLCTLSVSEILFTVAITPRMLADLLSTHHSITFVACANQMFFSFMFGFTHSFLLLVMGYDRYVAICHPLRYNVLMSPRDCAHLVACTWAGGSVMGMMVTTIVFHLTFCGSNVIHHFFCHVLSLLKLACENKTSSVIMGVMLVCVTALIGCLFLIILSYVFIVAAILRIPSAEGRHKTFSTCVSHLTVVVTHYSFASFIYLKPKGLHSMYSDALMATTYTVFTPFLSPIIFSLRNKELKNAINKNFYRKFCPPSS
Summary of the method: as §1

OR10H5 (Homo sapiens) = target: T3, OR10H5 (Homo sapiens) (UniProt Q8NGA6)
T3 sequence (whole entry): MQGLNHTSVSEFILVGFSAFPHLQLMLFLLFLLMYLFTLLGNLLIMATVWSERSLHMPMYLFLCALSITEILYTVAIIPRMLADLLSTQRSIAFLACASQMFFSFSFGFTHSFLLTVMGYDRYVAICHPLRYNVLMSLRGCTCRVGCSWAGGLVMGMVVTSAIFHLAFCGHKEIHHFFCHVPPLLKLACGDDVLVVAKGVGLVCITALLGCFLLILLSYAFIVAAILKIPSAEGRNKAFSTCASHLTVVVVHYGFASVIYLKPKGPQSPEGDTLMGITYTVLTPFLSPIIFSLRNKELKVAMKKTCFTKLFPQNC
Summary of the method: as §1

OR10J1 (Homo sapiens) = target: T4, OR10J1 (Homo sapiens) (UniProt P30954)
T4 sequence (whole entry): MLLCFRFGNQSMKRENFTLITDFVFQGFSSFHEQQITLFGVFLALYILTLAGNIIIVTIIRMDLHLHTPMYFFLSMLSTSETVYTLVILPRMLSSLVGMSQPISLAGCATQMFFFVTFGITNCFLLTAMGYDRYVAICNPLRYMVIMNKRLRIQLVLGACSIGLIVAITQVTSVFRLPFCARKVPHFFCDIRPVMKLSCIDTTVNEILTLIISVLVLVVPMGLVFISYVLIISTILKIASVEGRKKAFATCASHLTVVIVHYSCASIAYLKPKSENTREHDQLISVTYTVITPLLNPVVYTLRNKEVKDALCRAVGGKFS
Summary of the method: as §1

OR10J3 (Homo sapiens) = target: T5, OR10J3 (Homo sapiens) (UniProt Q5JRS4)
T5 sequence (whole entry): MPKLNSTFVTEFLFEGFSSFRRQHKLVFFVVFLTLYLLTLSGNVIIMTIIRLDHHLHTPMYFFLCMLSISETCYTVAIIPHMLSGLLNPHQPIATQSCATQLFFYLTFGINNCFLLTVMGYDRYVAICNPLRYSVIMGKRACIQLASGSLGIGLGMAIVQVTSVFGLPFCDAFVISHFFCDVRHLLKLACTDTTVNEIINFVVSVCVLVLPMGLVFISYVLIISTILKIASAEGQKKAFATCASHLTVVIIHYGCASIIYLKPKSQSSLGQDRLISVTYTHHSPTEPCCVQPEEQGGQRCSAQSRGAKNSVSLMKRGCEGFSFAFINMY
Summary of the method: as §1

OR10J5 (Homo sapiens) = target: T6, OR10J5 (Homo sapiens) (UniProt Q8NHC4)
T6 sequence (whole entry): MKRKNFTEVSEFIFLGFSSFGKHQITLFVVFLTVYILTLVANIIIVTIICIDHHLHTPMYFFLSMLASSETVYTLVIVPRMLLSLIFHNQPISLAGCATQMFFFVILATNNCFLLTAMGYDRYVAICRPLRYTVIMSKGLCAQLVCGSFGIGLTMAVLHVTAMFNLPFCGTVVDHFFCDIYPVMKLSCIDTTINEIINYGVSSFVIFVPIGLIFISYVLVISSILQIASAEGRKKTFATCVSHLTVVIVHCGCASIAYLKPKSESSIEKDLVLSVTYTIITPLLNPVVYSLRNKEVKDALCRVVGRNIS
Summary of the method: as §1

OR10K1 (Homo sapiens) = target: T7, OR10K1 (Homo sapiens) (UniProt Q8NGX5)
T7 sequence (whole entry): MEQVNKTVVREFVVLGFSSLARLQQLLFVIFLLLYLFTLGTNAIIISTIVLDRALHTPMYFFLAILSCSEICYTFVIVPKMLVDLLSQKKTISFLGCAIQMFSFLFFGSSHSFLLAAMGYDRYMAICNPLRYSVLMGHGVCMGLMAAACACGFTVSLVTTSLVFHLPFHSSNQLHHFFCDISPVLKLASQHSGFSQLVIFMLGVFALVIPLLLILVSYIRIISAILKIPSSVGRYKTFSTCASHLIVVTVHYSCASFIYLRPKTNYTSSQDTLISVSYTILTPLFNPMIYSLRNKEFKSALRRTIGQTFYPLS
Summary of the method: as §1

OR10K2 (Homo sapiens) = target: T8, OR10K2 (Homo sapiens) (UniProt Q6IF99)
T8 sequence (whole entry): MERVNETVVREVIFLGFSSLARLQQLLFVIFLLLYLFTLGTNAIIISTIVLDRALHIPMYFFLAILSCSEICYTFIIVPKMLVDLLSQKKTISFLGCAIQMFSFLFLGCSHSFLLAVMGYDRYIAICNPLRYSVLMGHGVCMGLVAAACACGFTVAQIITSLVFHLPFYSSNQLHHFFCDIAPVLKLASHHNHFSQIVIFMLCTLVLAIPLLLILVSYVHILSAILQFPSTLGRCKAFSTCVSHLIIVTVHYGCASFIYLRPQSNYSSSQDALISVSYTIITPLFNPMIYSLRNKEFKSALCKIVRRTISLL
Summary of the method: as §1

OR10P1 (Homo sapiens) = target: T9, OR10P1 (Homo sapiens) (UniProt Q8NGE3)
T9 sequence (whole entry): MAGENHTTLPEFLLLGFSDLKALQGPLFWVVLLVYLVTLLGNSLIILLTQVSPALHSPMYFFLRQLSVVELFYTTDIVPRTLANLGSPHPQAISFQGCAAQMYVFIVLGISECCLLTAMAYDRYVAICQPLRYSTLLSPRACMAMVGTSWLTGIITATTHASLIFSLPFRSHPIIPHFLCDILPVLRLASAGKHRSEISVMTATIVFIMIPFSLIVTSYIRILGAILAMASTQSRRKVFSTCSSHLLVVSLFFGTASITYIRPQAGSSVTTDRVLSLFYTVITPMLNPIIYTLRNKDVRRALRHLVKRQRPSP
Summary of the method: as §1

OR10Q1 (Homo sapiens) = target: T10, OR10Q1 (Homo sapiens) (UniProt Q8NGQ4)
T10 sequence (whole entry): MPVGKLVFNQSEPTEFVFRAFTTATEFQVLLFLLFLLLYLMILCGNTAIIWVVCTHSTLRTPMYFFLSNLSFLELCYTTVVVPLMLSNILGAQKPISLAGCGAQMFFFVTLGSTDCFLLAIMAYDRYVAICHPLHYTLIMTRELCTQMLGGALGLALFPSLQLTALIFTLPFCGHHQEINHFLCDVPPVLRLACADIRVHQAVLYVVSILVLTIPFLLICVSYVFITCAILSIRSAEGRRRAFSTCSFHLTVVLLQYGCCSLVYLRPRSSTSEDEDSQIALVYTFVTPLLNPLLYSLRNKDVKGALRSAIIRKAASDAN
Summary of the method: as §1

Measured: odorant receptor agonist call

CCCCCC(=O)C(C)C(C)=O (stereo not given)
inactive: OR10H3 (Homo sapiens) | OR10H4 (Homo sapiens) | OR10H5 (Homo sapiens) | OR10J1 (Homo sapiens) | OR10J3 (Homo sapiens) | OR10J5 (Homo sapiens) | OR10K1 (Homo sapiens) | OR10K2 (Homo sapiens) | OR10P1 (Homo sapiens) | OR10Q1 (Homo sapiens)
